We go through one compound from ChEMBL document CHEMBL4680221, “Discovery of pyrazole derivatives as cellular active inhibitors of histone lysine specific demethylase 5B (KDM5B/JARID1B)” (Eur J Med Chem, 2020).

Calls of active or inactive are those of the source. The calls are words filed in the database; no cut-off is given here.

For experiment [1], the system named is MKN-45. In words: Inhibition of KDM6 in human MKN-45 cells assessed as increase in H3K27me2 accumulation at 0.5 to 20 uM measured after 5 days by Western blot analysis. Format: cell-based. As to conditions: dose 0.5-20 µM, time 5.0 day. In short, it runs like this: (§1)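 MKN45 cells were treated for 5 days and lysed in RIPA buffer. About 30 µg protein was run on 10% SDS-PAGE and transferred to 0.2 µm nitrocellulose, then blocked with 5% milk in PBS for 2 h. Blots were probed for histone methylation marks with histone 3 as loading control and detected by ECL.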
A general note: Immunoblotting shows a protein as a band on a membrane.

For experiment [2], the target named is T1, Lysine-specific demethylase 4C (Homo sapiens, UniProt Q9H3R0).
T1 sequence (Q9H3R0 whole entry): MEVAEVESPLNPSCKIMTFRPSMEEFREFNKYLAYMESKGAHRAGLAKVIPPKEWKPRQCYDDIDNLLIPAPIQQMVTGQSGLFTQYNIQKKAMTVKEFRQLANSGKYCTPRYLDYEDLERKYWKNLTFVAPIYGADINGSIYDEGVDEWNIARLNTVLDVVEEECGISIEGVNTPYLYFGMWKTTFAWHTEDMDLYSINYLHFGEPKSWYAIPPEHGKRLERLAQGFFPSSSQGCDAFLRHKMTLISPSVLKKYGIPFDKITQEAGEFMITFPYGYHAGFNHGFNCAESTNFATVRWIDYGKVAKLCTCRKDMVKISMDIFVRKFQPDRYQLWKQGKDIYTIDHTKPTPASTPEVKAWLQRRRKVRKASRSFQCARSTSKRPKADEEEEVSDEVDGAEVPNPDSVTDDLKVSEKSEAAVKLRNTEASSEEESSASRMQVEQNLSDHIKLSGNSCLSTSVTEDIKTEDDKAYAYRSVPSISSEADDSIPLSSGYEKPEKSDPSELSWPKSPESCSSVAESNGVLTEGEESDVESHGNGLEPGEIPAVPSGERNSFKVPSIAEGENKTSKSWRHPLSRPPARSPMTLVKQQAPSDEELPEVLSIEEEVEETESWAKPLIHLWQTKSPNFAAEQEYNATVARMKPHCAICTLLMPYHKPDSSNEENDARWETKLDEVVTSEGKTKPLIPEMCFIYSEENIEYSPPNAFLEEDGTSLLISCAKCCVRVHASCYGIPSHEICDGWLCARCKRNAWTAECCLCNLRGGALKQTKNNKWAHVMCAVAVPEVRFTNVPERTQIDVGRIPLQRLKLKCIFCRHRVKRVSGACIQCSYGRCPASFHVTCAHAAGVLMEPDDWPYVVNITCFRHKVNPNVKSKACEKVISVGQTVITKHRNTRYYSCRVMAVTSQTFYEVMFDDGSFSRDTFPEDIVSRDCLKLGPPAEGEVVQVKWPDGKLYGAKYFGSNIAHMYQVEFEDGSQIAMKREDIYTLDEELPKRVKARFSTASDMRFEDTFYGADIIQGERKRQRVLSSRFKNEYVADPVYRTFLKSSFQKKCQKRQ
In words: Inhibition of KDM4C (unknown origin).

Experiment [3] relates to MKN-45. In words: Inhibition of KDM4 in human MKN-45 cells assessed as increase in H3K9me2 accumulation at 0.5 to 20 uM measured after 5 days by Western blot analysis. Format: cell-based. As to conditions: dose 0.5-20 µM, time 5.0 day. In short, it runs like this:
as §1

The target of experiment [4] is T2, Lysine-specific demethylase 5C (Homo sapiens, UniProt P41229). In words: Inhibition of KDM5C (unknown origin) at 0.25 uM relative to control.
T2 sequence (P41229 whole entry): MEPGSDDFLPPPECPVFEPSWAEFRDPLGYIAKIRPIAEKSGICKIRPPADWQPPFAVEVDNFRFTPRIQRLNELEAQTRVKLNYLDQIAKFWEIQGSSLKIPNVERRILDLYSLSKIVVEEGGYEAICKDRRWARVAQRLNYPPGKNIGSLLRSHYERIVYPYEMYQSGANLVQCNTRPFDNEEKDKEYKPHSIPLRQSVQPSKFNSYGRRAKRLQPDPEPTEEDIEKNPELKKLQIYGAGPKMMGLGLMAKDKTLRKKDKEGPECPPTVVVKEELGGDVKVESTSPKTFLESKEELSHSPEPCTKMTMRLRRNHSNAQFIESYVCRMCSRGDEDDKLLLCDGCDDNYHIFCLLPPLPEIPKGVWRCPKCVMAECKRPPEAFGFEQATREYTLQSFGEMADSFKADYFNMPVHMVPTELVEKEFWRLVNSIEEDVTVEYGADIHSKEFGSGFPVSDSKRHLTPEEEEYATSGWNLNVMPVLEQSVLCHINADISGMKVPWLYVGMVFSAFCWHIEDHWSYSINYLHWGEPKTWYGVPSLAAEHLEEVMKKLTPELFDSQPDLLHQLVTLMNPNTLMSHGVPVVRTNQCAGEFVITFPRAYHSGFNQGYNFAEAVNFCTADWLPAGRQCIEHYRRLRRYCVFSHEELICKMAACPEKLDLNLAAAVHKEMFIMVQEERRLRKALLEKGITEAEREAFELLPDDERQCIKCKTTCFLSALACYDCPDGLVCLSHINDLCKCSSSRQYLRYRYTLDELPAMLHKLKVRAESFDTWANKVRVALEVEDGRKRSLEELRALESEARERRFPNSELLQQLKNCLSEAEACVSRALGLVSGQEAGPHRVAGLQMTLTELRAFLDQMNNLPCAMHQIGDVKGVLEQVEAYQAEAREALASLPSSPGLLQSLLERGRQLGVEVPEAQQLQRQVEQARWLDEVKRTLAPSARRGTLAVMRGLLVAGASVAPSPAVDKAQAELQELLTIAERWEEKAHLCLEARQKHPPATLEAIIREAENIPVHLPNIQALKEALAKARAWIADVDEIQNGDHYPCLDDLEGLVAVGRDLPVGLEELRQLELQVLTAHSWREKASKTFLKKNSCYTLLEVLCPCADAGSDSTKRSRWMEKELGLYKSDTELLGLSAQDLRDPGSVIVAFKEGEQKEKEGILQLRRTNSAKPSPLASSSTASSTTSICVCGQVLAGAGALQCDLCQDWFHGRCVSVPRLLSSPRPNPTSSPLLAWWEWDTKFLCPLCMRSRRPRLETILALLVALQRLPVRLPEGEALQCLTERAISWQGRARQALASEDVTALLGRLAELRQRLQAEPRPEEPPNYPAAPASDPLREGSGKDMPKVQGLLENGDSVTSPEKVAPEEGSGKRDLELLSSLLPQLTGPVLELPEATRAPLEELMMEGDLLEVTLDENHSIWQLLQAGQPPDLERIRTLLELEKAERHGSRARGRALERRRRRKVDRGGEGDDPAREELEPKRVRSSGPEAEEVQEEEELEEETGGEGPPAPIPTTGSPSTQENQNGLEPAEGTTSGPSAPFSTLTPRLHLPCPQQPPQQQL
Experiment [5] has as its target Lysine-specific demethylase 5B (Homo sapiens, UniProt Q9UGL1). The experiment in a line: Inhibition of KDM5B in human MKN-45 cells assessed as protein stabilization measured after 1 hr by cellular thermal shift assay. The class given is cell-based. In a few lines: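 MKN45 cells (5×10^5) were treated with compound or DMSO for 1 h, washed in PBS and resuspended in PBS with protease inhibitors. Cells were heated at 46 °C for 3 min, then freeze-thawed three times in liquid nitrogen. KDM5B in the supernatant was measured by western blot with GAPDH control. Repeated three times.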

Experiment [6] deals with T2, Lysine-specific demethylase 5C. In words: Inhibition of KDM5C (unknown origin) at 1 uM relative to control.

Lysine-specific demethylase 5B, sequence (Q9UGL1 whole entry): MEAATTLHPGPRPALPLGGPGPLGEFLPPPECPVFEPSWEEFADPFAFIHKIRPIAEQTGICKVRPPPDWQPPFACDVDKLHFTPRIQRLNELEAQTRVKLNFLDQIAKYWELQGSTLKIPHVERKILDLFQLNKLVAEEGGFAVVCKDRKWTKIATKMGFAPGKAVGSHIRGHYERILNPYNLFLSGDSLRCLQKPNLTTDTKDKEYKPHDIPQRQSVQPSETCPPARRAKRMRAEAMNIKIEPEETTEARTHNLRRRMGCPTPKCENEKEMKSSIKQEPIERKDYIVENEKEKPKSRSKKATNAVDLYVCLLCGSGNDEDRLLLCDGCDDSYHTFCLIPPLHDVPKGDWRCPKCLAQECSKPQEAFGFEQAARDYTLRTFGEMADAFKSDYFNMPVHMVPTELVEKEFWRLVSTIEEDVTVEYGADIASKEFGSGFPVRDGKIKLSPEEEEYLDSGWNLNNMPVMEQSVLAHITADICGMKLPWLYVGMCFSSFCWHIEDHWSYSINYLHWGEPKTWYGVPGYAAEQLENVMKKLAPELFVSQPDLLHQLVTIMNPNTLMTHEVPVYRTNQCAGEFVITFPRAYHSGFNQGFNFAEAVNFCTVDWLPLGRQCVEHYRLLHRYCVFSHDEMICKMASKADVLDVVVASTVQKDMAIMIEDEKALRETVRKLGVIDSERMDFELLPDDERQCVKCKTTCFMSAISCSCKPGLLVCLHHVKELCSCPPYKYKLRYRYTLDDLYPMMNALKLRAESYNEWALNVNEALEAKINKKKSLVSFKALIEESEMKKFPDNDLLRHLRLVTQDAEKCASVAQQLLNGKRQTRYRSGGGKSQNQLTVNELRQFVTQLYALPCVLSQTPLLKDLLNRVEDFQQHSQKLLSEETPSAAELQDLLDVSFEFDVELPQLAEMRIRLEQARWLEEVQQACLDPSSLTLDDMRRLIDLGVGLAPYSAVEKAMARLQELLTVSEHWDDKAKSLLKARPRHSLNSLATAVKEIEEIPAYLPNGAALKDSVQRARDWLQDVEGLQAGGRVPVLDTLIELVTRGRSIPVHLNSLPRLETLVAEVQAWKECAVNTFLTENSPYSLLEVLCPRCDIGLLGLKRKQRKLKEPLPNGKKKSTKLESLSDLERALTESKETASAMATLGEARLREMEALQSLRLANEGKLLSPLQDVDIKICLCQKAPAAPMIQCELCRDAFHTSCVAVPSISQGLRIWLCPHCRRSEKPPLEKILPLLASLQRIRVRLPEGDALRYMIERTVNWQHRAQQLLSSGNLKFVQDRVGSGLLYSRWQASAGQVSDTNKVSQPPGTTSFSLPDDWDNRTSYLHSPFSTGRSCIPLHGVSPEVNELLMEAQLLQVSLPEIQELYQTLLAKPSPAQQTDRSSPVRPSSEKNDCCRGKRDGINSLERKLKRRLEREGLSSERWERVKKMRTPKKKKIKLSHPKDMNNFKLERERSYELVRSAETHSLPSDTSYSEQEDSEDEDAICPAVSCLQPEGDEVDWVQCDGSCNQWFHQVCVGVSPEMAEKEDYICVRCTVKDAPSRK

In the case of `COc1ccc(-n2cc(C(=O)NCC(C)(C)N3CCOCC3)c(-c3ccccc3)n2)cc1`, the inhibition result in experiment [1] and in experiment [3] was “inactive” each time. For the same compound, 1110 nM corresponded to half-maximal inhibition in experiment [2] (IC50). Also, the inhibition (usually how much of the control response was suppressed) in experiment [4] is 62.1%; in experiment [5] it was “Dose-dependent effect”; in experiment [6], 80.2%.
